Source: PubChem BioAssay
SENP8 block-1 = SENP8 protease inhibition; Q96LD8; purified SENP8, Z-RLRGG-aminoluciferin cleavage, luminescence; inhibition, % at 10 µM; 330,000 compounds, 1.2% hits; AID 2540; in the data active = inhibition above about 50%
SENP8 block-2 = blocks human SENP8 cleavage of Nedd8 substrate; recombinant SENP8, Nedd8 substrate fluorescence; inhibition, % at 20 µM; 360,000 compounds, 0.64% hits; Q96LD8; AID 602440; in the data active = inhibition mostly above about 40%, no sharp cut-off; inactive = mostly below about 27%
SENP6 block = SENP6 protease inhibition. inhibition, % at 10 µM. 330,000 compounds, 1.8% hits. AID 2599. Q9GZR1. Recombinant SENP6 catalytic domain, aminoluciferin luminescence;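 active = inhibition above about 50% at the single tested dose, limit read from the data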
Target sequence (Q9GZR1 628-1112 limits assumed): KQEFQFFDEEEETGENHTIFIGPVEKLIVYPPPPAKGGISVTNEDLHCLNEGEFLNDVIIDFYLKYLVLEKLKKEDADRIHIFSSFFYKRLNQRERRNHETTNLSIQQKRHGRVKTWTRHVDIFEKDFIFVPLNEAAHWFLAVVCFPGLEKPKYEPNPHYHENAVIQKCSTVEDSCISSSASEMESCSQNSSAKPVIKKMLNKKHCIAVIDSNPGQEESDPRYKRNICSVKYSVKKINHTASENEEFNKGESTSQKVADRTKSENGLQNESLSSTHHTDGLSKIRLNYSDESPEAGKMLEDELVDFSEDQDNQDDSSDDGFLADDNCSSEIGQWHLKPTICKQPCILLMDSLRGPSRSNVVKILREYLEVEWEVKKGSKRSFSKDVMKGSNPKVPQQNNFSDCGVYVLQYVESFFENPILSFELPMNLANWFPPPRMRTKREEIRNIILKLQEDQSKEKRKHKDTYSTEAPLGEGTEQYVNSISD
Platelet DG rel = modulates dense granule release in human platelets. human platelet-rich plasma, SFLLRN dense granule ATP release, luminescence. 300,000 compounds, 0.22% hits. inhibition, %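 (compounds screened at 7.5 µM in platelet-rich plasma)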;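 active = mean replicate score, as percent of positive control, at or above 50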
SENP7 inh = inhibitors of human SENP7 protease. Q9BQF6. recombinant SENP7, Z-RLRGG-aminoluciferin luminescence, 40 min. inhibition, % at 5 µM. 330,000 compounds, 1.5% hits. AID 434973;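 active = inhibition above about 50% at the single test dose, limit read from the data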
SENP1 inh = blocks the human SENP1 SUMO protease catalytic domain; Q9P0U3; inhibition, % at 10 µM; recombinant SENP1 catalytic domain, CyPet-SUMO1-YPet FRET cleavage; 360,000 compounds, 0.21% hits;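 active = inhibition at least 30% at 10 µM, raw YFP signal under a set limit, fluorescence ratio 0.5 to 1.5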
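system = hSENP1 catalytic domain, recombinant | reagent = SFCypet-SUMO1-SFYpet substrate at 25 nM | doses = one dose per compound, 10 µM, 0.5% DMSO | incubation = enzyme reaction for 50 min at room temperature, dark | measured by = FRET, CFP and YFP emission | controls = no-enzyme low, enzyme-DMSO high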
Numbers stand for hits; n = inactive; x = no result given. Compounds with a hit are over-represented: about 2.6% of the library has one in this group of screens.

SMILES	SENP8 block-1	SENP8 block-2	SENP6 block	Platelet DG rel	SENP7 inh	SENP1 inh
COc1ccc(N2CCN(C(CNS(=O)(=O)c3cccs3)c3cccnc3)CC2)cc1 (stereo not drawn)	n	42	n	n	n	n
CC(=O)Nc1cc2c(cc1[N+](=O)[O-])-c1ccccc1C2O (stereo not drawn)	x	41.3	x	x	x	n
Nc1c(C(=O)NCc2ccco2)c2nc3ccccc3nc2n1CCc1ccc(F)cc1	58	n	67	n	n	n
C(=N\Nc1nc2ccccc2s1)/c1ccc2c(c1)OCO2	55	n	67	n	89	n
COc1cc(/C=C2/SC(=S)N(c3c(C)n(C)n(-c4ccccc4)c3=O)C2=O)ccc1O	n	n	n	n	n	46
COc1cc(NC(=O)c2ccccc2)c(OC)cc1NC(=O)CSc1[nH]c(=O)cc(C)c1C#N	n	n	n	71	n	n
CCOC(=O)[C@@H]1[C@H]2COc3ccc(Br)cc3[C@H]2N2C(=O)N(c3ccc(F)cc3)C(=O)[C@@]12C	n	n	n	n	n	n
Cc1cccnc1Nc1nc(-c2ccccn2)cs1	75	n	81	n	77	n
CO/N=C/C(=N\Nc1ccc(OC)cc1)C(=O)c1ccc(OC)cc1	n	51.2	n	n	n	n
Oc1ccc2ccccc2c1C=NCc1ccccc1	n	n	60	n	n	n
C(=N\Nc1ccccn1)/c1cccnc1	n	n	n	n	n	n
COc1cc(/C=C2\SC(=S)N(NS(=O)(=O)c3ccc(C)cc3)C2=O)ccc1O	n	n	n	n	n	91
CC(=O)C1=C(c2ccc(Br)cc2)C(=O)c2ccccc2C1=O	x	n	x	n	x	n
Cc1ccsc1C1CC(=O)OC2=C1C(=O)CC(C)(C)C2 (stereo not drawn)	n	x	n	n	n	x
CCCCNC(=O)c1[nH]c(C2CCNCC2)nc1-c1cccc(C(F)(F)F)c1	x	n	x	x	x	n
Cc1cc(N2CCCC2)ccc1/C=C1/C(=O)N(C)C(=S)N1C	n	n	n	n	n	66
COc1cccc(S(=O)(=O)N(C)C[C@@H]2OCc3cn(nn3)CCCC(=O)N([C@@H](C)CO)C[C@H]2C)c1	x	n	x	x	x	n
c1ccc2[nH]c(-c3ccncc3)nc2c1	n	n	n	n	n	n
c1ccc(-c2csc(Nc3ncccn3)n2)cc1	n	n	n	n	75	n
O=C(COC(=O)c1c[nH]c(=O)[nH]c1=O)Nc1ccccc1Br	n	n	n	82	n	n
Cc1ccc2c(c1)C(c1ccccc1)N(C(=O)c1ccc3c(c1)OCO3)CC(=O)N2 (stereo not drawn)	n	n	n	n	n	n
COc1ccc(/C=N/N=C2/NC(=O)CC(C(=O)O)S2)cc1 (stereo not drawn)	n	n	n	n	n	n
S=C(NCCc1ccccc1)N1CCN(C23CC4CC(CC(C4)C2)C3)CC1	n	n	n	n	n	n
COc1ccc(C2=NN(C(=O)CSC3=NN4CCCC(=O)N=C4S3)C(c3cccc(OC)c3OC)C2)cc1 (stereo not drawn)	n	n	n	74.0	n	n
COc1ccc(C(C#N)N2N=C(c3ccccc3)CC2c2ccccc2)cc1OC (stereo not drawn)	n	n	n	n	73	n
SMILES	SENP8 block-1	SENP8 block-2	SENP6 block	Platelet DG rel	SENP7 inh	SENP1 inh
Cc1ccc(S(=O)(=O)Nc2cc(C)c(O)c(S(=O)(=O)c3ccc(C)cc3)c2)cc1	n	n	n	n	n	n
CC(=O)c1ccc(N=Nc2c(C)[nH]n(-c3ccccc3)c2=O)cc1	n	47.6	n	n	n	n
Cc1[nH]n(-c2ccccc2)c(=O)c1N=Nc1nccs1	n	56	n	n	n	n
O=C(c1ccccc1)c1ccc(O)cc1O	n	n	n	n	n	54
CCOC(=O)N1CCC(Nc2c(-c3ccc(C)c(C)c3)c(=O)c2=O)CC1	n	47	n	n	n	n
COCCc1ccc(OC2(C)CCN(Cc3ccc(OC)c4ccccc34)C2)cc1 (stereo not drawn)	x	n	x	x	x	n
O=C1C=C(O)c2[nH]c(=O)ccc2C1=O	x	64.3	x	x	x	n
CCOC(=O)/C=C1/SCC(=O)N1CCOc1cccc(Br)c1	x	n	x	x	x	n
CSc1ccc(Cn2c(C)c(C(=O)NCCC#N)sc2=O)cc1	x	n	x	x	x	n
Cc1ccnc(NC(=O)/C=C/c2ccccc2[N+](=O)[O-])c1	69.3	x	n	n	77.8	x
Cc1cccc(NS(=O)(=O)c2cccc(C(=O)N3CCN(C/C=C/c4ccccc4)CC3)c2)c1	n	n	n	x	n	n
Cc1cc2c(cc1C)C(=O)C(Br)=C(N)C2=O	x	78.7	x	x	x	n
Cc1ccc(F)c(Oc2cc(NN3CCCCC3)c([N+](=O)[O-])cc2[N+](=O)[O-])c1	n	n	n	n	n	n
CCOC(=O)C1=C(CC)Nc2ccccc2N=C1NC(=O)c1ccc(OC)c(S(=O)(=O)N2CCOCC2)c1	x	n	x	x	x	n
c1ccc2c(c1)CCN(c1nc3cc4c(cc3s1)OCO4)C2	94	n	88	n	96	n
N/C(=N/OCC(=O)Nc1cccc2ccccc12)c1nonc1N	n	n	n	n	n	n
COC(=O)C1=C(C)NC(=O)NC1c1cccc(OC)c1OCc1ccccc1 (stereo not drawn)	n	n	n	n	n	n
COCCCNC1=C(Cl)C(=O)c2ccccc2C1=O	n	n	n	n	n	n
O=C(O)c1cc(NC(=O)c2ccc([N+](=O)[O-])cc2)cc(NC(=O)c2ccc([N+](=O)[O-])cc2)c1	n	n	n	n	n	n
COc1ccc(CNC(=O)CNC(=O)c2c(C)nn(C)c2Cl)cc1	n	n	n	n	n	n
O=C1c2ccccc2C(=O)c2c1cccc2N1CCCC1	x	46	x	n	x	n
CCc1ccc(NC(=S)N(CCN2CCOCC2)Cc2ccccc2F)cc1	n	n	n	n	n	n
COc1cc([N+](=O)[O-])cc(/C=N/NC(=O)C(C)Nc2ccccc2C)c1O (stereo not drawn)	n	41	n	n	n	n
Cc1cc(C)c(S(=O)(=O)/N=C2\C=C(Nc3ccc(C(=O)O)cc3)C(=O)c3ccccc32)c(C)c1	88.2	56.9	89.1	n	n	n
COc1ccc(/C=N/n2nnnc2N)c(OC)c1	n	n	n	n	n	n
SMILES	SENP8 block-1	SENP8 block-2	SENP6 block	Platelet DG rel	SENP7 inh	SENP1 inh
Cn1c(=O)cc2c3c(c(N4CCCCC4)ccc31)C(=O)c1ccccc1-2	n	n	n	n	n	33
O=S(=O)(Nc1ccc(O)c2ccccc12)c1ccc(Br)cc1	n	x	62	n	n	x
O=C(Nc1cccc(F)c1)N1CCCC(CNS(=O)(=O)Cc2ccccc2)C1 (stereo not drawn)	n	n	n	n	n	n
O=C(NC(=S)NCc1ccccc1Cl)c1cccs1	n	n	n	x	n	n
O=C(CSc1nnc2ccc(-c3ccc(F)cc3)nn12)N1CCCC1	n	n	n	n	n	n
CC(=O)Nc1ccc(NC(=O)C(C)OC(=O)CCCN=C2NS(=O)(=O)c3ccccc32)cc1 (stereo not drawn)	n	n	n	n	n	n
Cc1ccc(N2C(=O)c3ccccc3C2Nc2ccccc2F)nc1 (stereo not drawn)	n	n	n	n	n	n
COc1cccc(NC(=O)CCC(=O)Nc2cc(OC)c(NC(=O)c3cccs3)cc2OC)c1	n	n	n	n	n	n
